Bioassay records as filed in PubChem.
The full list was thinned out, with hits kept by preference.
H69AR growth 86K = growth inhibitors of human H69AR lung tumor cells; H69AR lung tumor viability, ATP luminescence, 72 h; stronger effect = lower value; viability, % at 10 µM; 85,000 tested, 6% active;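 active = viability at or below 40%; inactive = viability above 40%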;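 also: multidrug resistant small cell line overexpressing MRP-1 efflux transporter; 100% = mean luminescence of untreated control wells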
HUVEC inhibit = blocks proliferation of human endothelial cells | HUVEC proliferation, CellTiter-Glo luminescence, 72 h; stronger effect = lower value | viability, % at 10 µM (by protocol) | 86,000 tested, 1.1% active;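 active = viability at or below 30%; inactive = viability above 30%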;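 also: 100% = median luminescence of DMSO-only cell control wells on each plate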
PTEN del growth = growth suppressors of cells with PTEN tumor suppressor deletion. HCT116 PTEN-null viability, CellTiter-Glo, 60 h; stronger effect = lower value. viability, % at 10 µM. 140,000 tested, 1.2% active. AID 827;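 active = viability at or below a set limit, 4 SD under the median of all tested compounds, cut at about 3.7% in these data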;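 also: PTEN knockout HCT116 line with beta catenin targeted HCT116 as companion control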
HCT116 bCat-KO = beta-catenin-lacking colon tumor cell growth suppression; HCT116 beta-catenin knockout viability, CellTiter-Glo, 60 h; stronger effect = lower value; viability, % at 10 µM; 140,000 tested, 1.5% active; AID 818;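 active = viability at or under a set limit, the compound median less 4 SD, cut at about 6% in these data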;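 also: 0% = Hyamine 1622 control at 20 µM and 100% = untreated cell control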
Lung fibro prol = blocks proliferation of human lung fibroblasts | LL 47 human lung fibroblast viability, ATP luminescence; stronger effect = lower value | viability, % at 10 µM | 85,000 tested, 1.1% active;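 active = viability at or below 50% in the single dose screen; inactive = viability above 50%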;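 also: compound exposure lasted 72 h before the ATP readout; 100% = median luminescence of untreated cell-only wells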
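Material: Human LL 47 lung fibroblast cells | Input: 1,150 cells/well | Buffer or medium: IMEM plus 15% FBS | Compound dosing: 0.1% DMSO in all compound wells | Times: Overnight cell rest, 72 h compound treatment at 37 °C | Signal: CellTiter-Glo luminescence measuring cellular ATP | Measure: % viability versus median cells-only luminescence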
* = called active by the depositor; · = no result shown.

SMILES | H69AR growth 86K | HUVEC inhibit | PTEN del growth | HCT116 bCat-KO | Lung fibro prol
Cc1cc2c(n1-c1ccc(C(N)=O)cc1)CC(C)(C)CC2=O | 88.1 | 93.0 | 95.7 | 98.9 | 97.3
CCOc1ccc2c(c1)C(=NNC(=O)c1ccncc1)c1cc(OCC)ccc1-2 | · | · | 2.4* | 3.7* | ·
CC(NC(=S)Nc1ccc(OC(F)F)cc1OC(F)F)C(C)(C)C (centres undefined) | · | · | 69.2 | 66.4 | ·
O=C(/C=C/c1ccc2c(c1)OCO2)Nc1nc(-c2ccccc2)cs1 | · | · | 34.2 | 27.3 | ·
O=C(Nc1ncc(Cl)cn1)c1cccs1 | 95.2 | 88.8 | 90.0 | 88.2 | 94.7
Cc1cc(NC(=O)CCS(=O)(=O)c2nc(-c3ccccc3)cc(C(F)(F)F)n2)no1 | 0.7* | 24.0* | 70.7 | 68.9 | 5.6*
CCCn1c(N)c(C(=O)CSc2nc3ccccc3n2CCC#N)c(=O)n(C)c1=O | 87.6 | 74.2 | 99.9 | 98.4 | 93.0
CC(C)C[C@H](NC(=O)OC(C)(C)C)c1nnc(SCc2ccccc2)o1 | 98.4 | 99.2 | 72.3 | 76.8 | 96.5
O=C(Nc1ccc([N+](=O)[O-])cc1)c1nc[nH]c1C(=O)NC1CCCCC1 | · | · | 1.2* | 2.8* | ·
O=C(COc1c(Br)cc(Br)c2cccnc12)N1CCc2ccccc2C1 | 53.1 | 92.8 | 93.4 | 85.8 | 97.0
O=C(c1c(Cl)nc2sccn12)N1CCN(c2cccc(Cl)c2)CC1 | 19.3* | 54.2 | 14.5 | 13.6 | 59.5
N#CCCn1cc(/C=N/O)c(-c2ccc(Cl)cc2)n1 | 95.2 | 101.3 | 88.5 | 86.0 | 93.2
CC(C)CN=C(NS(=O)(=O)c1ccccc1)C(Cl)(Cl)Cl | · | · | 4.5 | 4.7* | ·
CSc1ccccc1NC(=O)Nc1ccc(Cl)cc1 | 35.3* | 46.7 | 19.7 | 29.4 | 83.6
CC(Sc1nnc(-c2ccccc2)c(-c2ccccc2)n1)C(=O)N1CCc2ccccc21 (centres undefined) | · | · | 65.9 | 70.2 | ·
CCCN1C(=O)/C(=C2\SC(N3CCCCC3)=NC2=O)c2ccccc21 | 19.2* | 89.3 | 62.1 | 65.0 | ·
Cc1onc(-c2ccccc2Cl)c1C(=O)Nc1nc2ccc(S(C)(=O)=O)cc2s1 | · | · | 68.1 | 64.5 | ·
CC(=O)Nc1ccc(Br)cc1C(=O)C(=O)O | · | · | 90.0 | 94.3 | ·
COc1ccc(-c2cc(C(=O)N3CCN(c4ncccn4)CC3)c3ccccc3n2)c(OC)c1 | · | · | 59.4 | 71.0 | ·
COc1cccc(N2CCN(c3ncnc4c3cnn4-c3ccc(C)cc3C)CC2)c1 | 55.5 | 2.2* | 3.1* | 1.7* | 33.2*
Cc1ccc(-c2nc3cccnc3s2)cc1NS(=O)(=O)c1ccc2c(c1)OCCO2 | 21.2* | 70.1 | 78.5 | 73.2 | 90.6
COC(=O)CSc1nc2cc(C)ccc2cc1C#N | 78.2 | 81.2 | 81.4 | 84.7 | ·
CCOC(=O)c1c(-c2ccccc2)oc2cc(CN(C)C)c(O)c(CN(C)C)c12 | 10.3* | 9.3* | · | · | 93.6
CC1=CC(C2CC(=O)N(c3ccccc3C)C2=O)CC2C(=O)N(c3ccccc3C)C(=O)C12 (centres undefined) | · | · | 88.8 | 91.9 | ·
CCc1nnc2n1N=C(c1ccc(OC)cc1)CS2 | 18.5* | 73.3 | 68.4 | 66.2 | 86.0
SMILES | H69AR growth 86K | HUVEC inhibit | PTEN del growth | HCT116 bCat-KO | Lung fibro prol
COc1ccc(Cl)cc1NC(=O)Nc1cccc([N+](=O)[O-])c1C | · | · | 3.9 | 3.1* | ·
COc1ccc(-n2nnnc2SCC(=O)N2CCCc3ccccc32)cc1OC | 94.8 | 88.5 | 85.9 | 98.6 | 91.4
CCCCC(=O)O[C@H]1CC[C@H]2[C@@H]3CCc4cc(O)ccc4[C@H]3CC[C@]12C | 1.1* | 8.9* | 62.8 | 53.0 | 84.6
COc1cccc(-c2cc(C(F)(F)F)n3ncc(C(=O)NCC4CCCO4)c3n2)c1 (centres undefined) | 59.7 | 70.3 | 76.8 | 76.5 | 104.0
COC(=O)CSc1nc2cc(OC)ccc2cc1C#N | 74.5 | 71.5 | 27.4 | 18.4 | 88.9
CCCc1cc(-c2nc(N)ncc2-c2ccc3c(c2)OCCCO3)c(O)cc1OC | 28.1* | 39.4 | 21.7 | 26.1 | 95.2
CN1C/C(=C\c2ccc(N3CCOCC3)cc2)C(=O)/C(=C/c2ccc(N3CCOCC3)cc2)C1 | · | · | 2.2* | 2.9* | ·
O=C(CNCc1ccccc1)Nc1ccccc1-c1ccccc1 | · | · | 77.3 | 78.1 | ·
CC1(C)Cc2nc3oc4c(=O)n(CC(=O)Nc5ccccc5)cnc4c3cc2CO1 | · | · | 89.7 | 88.1 | ·
Cc1cccc(-c2c3c(=O)n(C)c(=O)n(C)c3cn2C(C)(C)C)c1 | 58.9 | 89.2 | 94.3 | 85.6 | 86.5
CCCCOc1ccc(CN(C)c2ncnc(N)n2)cc1 | 34.9* | 78.2 | 60.0 | 55.4 | 91.2
O=C(Nc1ccc(F)cc1)c1ccccc1 | 112.5 | 101.4 | · | 98.1 | 109.6
COc1cccc(NC(=O)COC(=O)c2c3c(nc4ccccc24)CCC(C)C3)c1 (centres undefined) | 22.9* | 30.9 | 1.4* | 1.7* | 88.0
COCCN1CSC(=S)N(Cc2ccco2)C1 | 0.8* | 69.5 | 40.8 | 25.1 | 82.3
O=C(NCC(=O)N(c1ccccc1)C(C(=O)NC1CCCC1)c1ccncc1)c1ccco1 (centres undefined) | 97.5 | 94.2 | · | · | 92.1
Cc1cc(/C=N/n2cnnc2)c(C)n1-c1ccc(OCc2ccc(Cl)cc2)cc1 | 5.8* | 63.7 | 6.1 | 5.3* | 82.0
COc1ccc(C(C(=O)NC2CCCC2)N(C(=O)c2snc(-c3ccc(F)cc3)c2N)c2ccc(F)cc2)cc1 (centres undefined) | · | · | 7.4 | 5.5* | ·
Cc1ccc2c([N+](=O)[O-])cccc2n1 | · | · | 98.2 | 97.8 | ·
CN(C)c1ccc(NC(=O)Nc2ccc3snnc3c2)cc1 | 79.0 | 92.9 | 103.7 | 99.0 | 103.2
COC(=O)[C@@]1(Cc2ccc(OC)cc2)[C@@H]2[C@@H](CC(=O)[C@H]2CC(=O)C(=O)N(C)C)CN1C(=O)c1ccccc1 | · | · | 74.2 | 56.7 | ·
COc1ccccc1-c1cc(C(=O)N2CCN(c3ccccc3OC)CC2)no1 | 27.8* | 77.3 | 55.0 | 77.2 | 97.2
O=C(NCc1ccco1)c1cc2cc3ccc(Cl)cc3nc2o1 | 9.5* | 68.7 | 18.2 | 9.1 | 53.3
CN(C)c1ccc(/C=C/C(O)=C2/C(=O)N(C)C3(C)CC2c2ccccc2O3)cc1 (centres undefined) | 21.4* | 91.4 | 52.1 | 56.5 | 96.3
COc1ccc(C(c2sc3ncnn3c2O)N2CCN(c3ccccc3F)CC2)cc1OC (centres undefined) | 89.6 | 36.9 | 89.8 | 94.1 | 93.0
CCCc1nc([N+](=O)[O-])c(S(=O)(=O)c2ccccc2)n1CC(C)C | · | · | 2.9* | 3.3* | ·
CCOC(=O)Cn1c2ccccc2c2nc3ccccc3nc21 | 6.1* | 107.2 | 43.5 | 21.1 | 96.1
CCOC(=O)/C(=C\c1ccccc1)C(=O)c1cc(C(C)=O)c(Nc2ccccc2)s1 | 2.1* | 3.8* | 2.4* | 6.7 | 19.3*
COCCn1c(N)c(C(=O)OCc2ccccc2)c2nc3ccccc3nc21 | 77.6 | 79.6 | 77.4 | 94.0 | 97.4
CC(C)(C)n1ncc2c(=O)n(CC(=O)Nc3ccc4c(c3)OCO4)cnc21 | 77.0 | 90.9 | 102.4 | 94.0 | 95.2
